≈ marks a conversion by molar mass, not a printed value.
Tests used:
Cryptococcus neoformans [1] = experiment: Growth inhibition of Cryptococcus neoformans ATCC 32264 at 31.25 ug/ml incubated for 48 hrs under dark condition by broth microdilution method relative to control; assay type: functional; conditions: ATCC 32264, 48 h, read-out: GI
How it was run: (§1)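 CLSI M27-A3 broth microdilution in RPMI-1640, DMSO ≤1%. Inoculum 1-5 × 10^3 CFU/mL. Incubated 48 h at 30 °C, dark. % inhibition = 100 − (OD405 test − sterility control)/(OD405 growth control − sterility control), with growth and sterility control wells. Triplicate.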

Leishmania panamensis = experiment: Antileshmanial activity against EpiR/GFP fused Leishmania panamensis MHOM/CO/87/UA140 intracellular amastigotes infected in human […] cells after 72 hrs by flow cytometric method; assay type: functional, cell-based; conditions: MHOM/CO/87/UA140, 72 h
How it was run: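 PMA-treated U-937 cells (3 × 10^5 cells/mL) infected with stationary-phase GFP L. panamensis promastigotes (15:1), 3 h at 34 °C, then washed. After 24 h, compounds added at 50, 12.5, 3.125 and 0.78 µg/mL for 72 h at 37 °C. EC50 by Probit; triplicate, two experiments.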

Escherichia coli = experiment: Antibacterial activity against Escherichia coli ATCC 25922 after 24 hrs by resazurin dye based microdilution assay; assay type: functional; conditions: ATCC 25922, 24 h
How it was run: (§2)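 MIC taken as the lowest concentration giving visible inhibition and/or by resazurin (1 mg/mL). Gentamicin was the control. Run in duplicate, repeated at least three times.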

Candida albicans [2] = experiment: Growth inhibition of Candida albicans ATCC 10231 at 31.25 ug/ml incubated for 48 hrs under dark condition by broth microdilution method relative to control; assay type: functional; conditions: ATCC 10231, 48 h, read-out: GI; how it was run: as §1
Klebsiella pneumoniae [3] = experiment: Antibacterial activity against ESBL positive Klebsiella pneumoniae ATCC 700603 after 24 hrs by resazurin dye based microdilution assay; assay type: functional; conditions: Klebsiella pneumoniae, 700603, 24 h; how it was run: as §2
Candida albicans [4] = experiment: Antifungal activity against Candida albicans ATCC 10231 incubated for 48 hrs under dark condition by broth microdilution method; assay type: functional; conditions: ATCC 10231, 48 h
How it was run: (§3)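 CLSI M27-A3 broth microdilution in RPMI-1640, DMSO ≤1%, compounds at 250-0.98 µg/mL final. Inoculum 1-5 × 10^3 CFU/mL. Incubated 48 h at 30 °C in a moist dark chamber, read at OD405. MIC80 and MIC50 taken from % inhibition dose-response curves (mean ± SEM, triplicate). Amphotericin B was the positive control.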

U-937 = experiment: Cytotoxicity against human U937 cells after 72 hrs by MTT assay; assay type: cell-based; conditions: u-937, 72 h
How it was run: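 Exponentially growing U-937 at 1 × 10^5 cells/mL in RPMI-1640 with 10% FBS were exposed to 200, 50, 12.5 and 3.125 µg/mL for 72 h at 37 °C, 5% CO2. MTT for 3 h, stopped with isopropanol/SDS, formazan read at 570 nm, blank-corrected. LC50 by Probit from % viability against untreated cells. Triplicate, at least two independent experiments.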

Candida albicans [5] = experiment: Growth inhibition of Candida albicans ATCC 10231 at 3.4 ug/ml incubated for 48 hrs under dark condition by broth microdilution method relative to control; assay type: functional; conditions: ATCC 10231, 48 h, read-out: GI
Candida albicans [6] = experiment: Growth inhibition of Candida albicans ATCC 10231 at 15.62 ug/ml incubated for 48 hrs under dark condition by broth microdilution method relative to control; assay type: functional; conditions: ATCC 10231, 48 h, read-out: GI; how it was run: as §1
Candida albicans [7] = experiment: Growth inhibition of Candida albicans ATCC 10231 at 7.8 ug/ml incubated for 48 hrs under dark condition by broth microdilution method relative to control; assay type: functional; conditions: ATCC 10231, 48 h, read-out: GI; how it was run: as §1
Trypanosoma cruzi = experiment: Antitrypanosomal activity against Trypanosoma cruzi Tulahuen intracellular amastigote harboring LacZ infected in human U937 cells after 72 hrs by CPRG/Nonidet reagent based spectrophotometric method; assay type: functional, cell-based; conditions: U-937, 72 h
How it was run: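 U-937 cells at 2.5 × 10^5 cells/mL in RPMI-1640 with 10% serum and 0.1 µg/mL PMA were infected with β-galactosidase-transfected Tulahuen epimastigotes at 5 parasites per cell. Infected cells were exposed to 50, 12.5, 3.125 and 0.78 µg/mL for 72 h. CPRG (100 uM) and 0.1% Nonidet P-40 were added for 3 h, read at 570 nm. EC50 by Probit. Triplicate, at least two experiments; benznidazole as reference.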

Candida albicans [8] = experiment: Growth inhibition of Candida albicans ATCC 10231 at 250 ug/ml incubated for 48 hrs under dark condition by broth microdilution method relative to control; assay type: functional; conditions: ATCC 10231, 48 h, read-out: GI; how it was run: as §1
Cryptococcus neoformans [9] = experiment: Growth inhibition of Cryptococcus neoformans ATCC 32264 at 7.8 ug/ml incubated for 48 hrs under dark condition by broth microdilution method relative to control; assay type: functional; conditions: ATCC 32264, 48 h, read-out: GI; how it was run: as §1
Cryptococcus neoformans [10] = experiment: Antifungal activity against Cryptococcus neoformans ATCC 32264 incubated for 48 hrs under dark condition by broth microdilution method; assay type: functional; conditions: ATCC 32264, 48 h; how it was run: as §3
Staphylococcus aureus [11] = experiment: Antibacterial activity against vancomycin-intermediate Staphylococcus aureus after 24 hrs by resazurin dye based microdilution assay; assay type: functional; how it was run: as §2
Cryptococcus neoformans [12] = experiment: Growth inhibition of Cryptococcus neoformans ATCC 32264 at 62.5 ug/ml incubated for 48 hrs under dark condition by broth microdilution method relative to control; assay type: functional; conditions: ATCC 32264, 48 h, read-out: GI; how it was run: as §1
Candida albicans [13] = experiment: Growth inhibition of Candida albicans ATCC 10231 at 125 ug/ml incubated for 48 hrs under dark condition by broth microdilution method relative to control; assay type: functional; conditions: ATCC 10231, 48 h, read-out: GI; how it was run: as §1
Cryptococcus neoformans [14] = experiment: Growth inhibition of Cryptococcus neoformans ATCC 32264 at 250 ug/ml incubated for 48 hrs under dark condition by broth microdilution method relative to control; assay type: functional; conditions: ATCC 32264, 48 h, read-out: GI; how it was run: as §1
Klebsiella pneumoniae [15] = experiment: Antibacterial activity against carbapenemase positive Klebsiella pneumoniae BAA 1705 after 24 hrs by resazurin dye based microdilution assay; assay type: functional; conditions: BAA 1705, 24 h; how it was run: as §2
Staphylococcus aureus [16] = experiment: Antibacterial activity against methicillin-resistant Staphylococcus aureus ATCC 43300 after 24 hrs by resazurin dye based microdilution assay; assay type: functional; conditions: ATCC 43300, 24 h
How it was run: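 Broth microdilution in Mueller Hinton broth, inoculum 5 × 10^5 – 8 × 10^5. Compound stocks diluted in MHB with 5% DMSO and 0.1% Tween 80. Incubation 24 h at 35-37 °C. MIC is the lowest concentration with visible growth inhibition and/or by resazurin (1 mg/mL) read-out. Gentamicin as control. Run in duplicate, replicated at least three times.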

Cryptococcus neoformans [17] = experiment: Growth inhibition of Cryptococcus neoformans ATCC 32264 at 15.62 ug/ml incubated for 48 hrs under dark condition by broth microdilution method relative to control; assay type: functional; conditions: ATCC 32264, 48 h, read-out: GI; how it was run: as §1
Staphylococcus aureus [18] = experiment: Antibacterial activity against methicillin-sensitive Staphylococcus aureus ATCC 25923 after 24 hrs by resazurin dye based microdilution assay; assay type: functional; conditions: ATCC 25923, 24 h; how it was run: as §2
Neisseria gonorrhoeae = experiment: Antibacterial activity against beta lactamase positive Neisseria gonorrhoeae ATCC 31426 by oxidase test; assay type: functional
How it was run: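 Agar dilution MIC on GC agar with 1% isovitalex containing increasing compound concentrations. Plates inoculated with about 1×10^4 CFU (5 µL). MIC is the lowest concentration that inhibited growth, with growth confirmed by oxidase test. Run in duplicate, repeated at least three times.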

Candida albicans [19] = experiment: Growth inhibition of Candida albicans ATCC 10231 at 62.5 ug/ml incubated for 48 hrs under dark condition by broth microdilution method relative to control; assay type: functional; conditions: ATCC 10231, 48 h, read-out: GI; how it was run: as §1
Pseudomonas aeruginosa = experiment: Antibacterial activity against Pseudomonas aeruginosa ATCC 27853 after 24 hrs by resazurin dye based microdilution assay; assay type: functional; conditions: ATCC 27853, 24 h; how it was run: as §2
Cryptococcus neoformans [20] = experiment: Growth inhibition of Cryptococcus neoformans ATCC 32264 at 125 ug/ml incubated for 48 hrs under dark condition by broth microdilution method relative to control; assay type: functional; conditions: ATCC 32264, 48 h, read-out: GI; how it was run: as §1
Cryptococcus neoformans [21] = experiment: Growth inhibition of Cryptococcus neoformans ATCC 32264 at 3.4 ug/ml incubated for 48 hrs under dark condition by broth microdilution method relative to control; assay type: functional; conditions: ATCC 32264, 48 h, read-out: GI
Plasmodium falciparum = experiment: Antiplasmodial activity against chloroquine-sensitive Plasmodium falciparum 3D7 assessed as reduction in parasitic LDH activity after 48 hrs by Malstat reagent based […] method; assay type: functional; conditions: 3D7, 48 h
How it was run: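 Unsynchronized P. falciparum 3D7 at 0.5% parasitemia and 1% hematocrit in RPMI with 3% Albumax II. Exposed to 100, 25, 6.25 and 1.56 µg/mL for 48 h at 37 °C under 90% N2/5% CO2/5% O2. After three freeze-thaw cycles, LDH measured with Malstat and NBT/PES, 1 h in the dark, read at 650 nm. IC50 by Probit; triplicate, ≥2 experiments.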

Structure (SMILES) | inhibition of growth at 31.25 µg/mL (Cryptococcus neoformans [1]) | EC50 (Leishmania panamensis) | MIC (Escherichia coli) | inhibition of growth at 31.25 µg/mL (Candida albicans [2]) | MIC (Klebsiella pneumoniae [3]) | MIC50 (Candida albicans [4]) | MIC80 (Candida albicans [4]) | LC50 (U-937) | inhibition of growth at 3.4 µg/mL (Candida albicans [5]) | inhibition of growth at 15.62 µg/mL (Candida albicans [6]) | inhibition of growth at 7.8 µg/mL (Candida albicans [7]) | EC50 (Trypanosoma cruzi) | inhibition of growth at 250 µg/mL (Candida albicans [8]) | inhibition of growth at 7.8 µg/mL (Cryptococcus neoformans [9]) | MIC50 (Cryptococcus neoformans [10]) | MIC80 (Cryptococcus neoformans [10]) | MIC (Staphylococcus aureus [11]) | inhibition of growth at 62.5 µg/mL (Cryptococcus neoformans [12]) | inhibition of growth at 125 µg/mL (Candida albicans [13]) | inhibition of growth at 250 µg/mL (Cryptococcus neoformans [14]) | also measured
Cc1ccc(C2=NN(c3cc(Cl)cc(Cl)c3)C(c3cccc(Nc4ccnc5cc(Cl)ccc45)c3)C2)cc1 (stereo not given) | 6.71% | 18.1 mg/L (≈ 32.5 µM) | > 1000 mg/L | 0% | > 1000 mg/L | ≥ 250 mg/L | ≥ 250 mg/L | > 200 mg/L | 0% | 0% | 0% | 49.2 mg/L (≈ 88.3 µM) | 17.9% | 1.15% | ≥ 250 mg/L | ≥ 250 mg/L | > 1000 mg/L | 8.02% | 3.88% | 40.9% | MIC (Klebsiella pneumoniae [15]): > 1000 mg/L; MIC (Staphylococcus aureus [16]): > 1000 mg/L; inhibition of growth at 15.62 µg/mL (Cryptococcus neoformans [17]): 1.85%; MIC (Staphylococcus aureus [18]): > 1000 mg/L; MIC (Neisseria gonorrhoeae): > 1000 mg/L; inhibition of growth at 62.5 µg/mL (Candida albicans [19]): 0%; MIC (Pseudomonas aeruginosa): > 1000 mg/L; inhibition of growth at 125 µg/mL (Cryptococcus neoformans [20]): 15.3%; inhibition of growth at 3.4 µg/mL (Cryptococcus neoformans [21]): 0%; EC50 (Plasmodium falciparum): 65.2 mg/L (≈ 117 µM)
Clc1cc(Cl)cc(N2N=C(c3ccccc3)CC2c2cccc(Nc3ccnc4cc(Cl)ccc34)c2)c1 (stereo not given) | 2.16% | 17.8 mg/L (≈ 32.8 µM) | > 1000 mg/L | 0% | > 1000 mg/L | ≥ 250 mg/L | ≥ 250 mg/L | > 200 mg/L | 0% | 0% | 0% | 32.6 mg/L (≈ 60 µM) | 11.2% | 0% | ≥ 250 mg/L | ≥ 250 mg/L | > 1000 mg/L | 3.07% | 2.17% | 7.5% | MIC (Klebsiella pneumoniae [15]): > 1000 mg/L; MIC (Staphylococcus aureus [16]): > 1000 mg/L; inhibition of growth at 15.62 µg/mL (Cryptococcus neoformans [17]): 1.36%; MIC (Staphylococcus aureus [18]): > 1000 mg/L; MIC (Neisseria gonorrhoeae): > 1000 mg/L; inhibition of growth at 62.5 µg/mL (Candida albicans [19]): 0%; MIC (Pseudomonas aeruginosa): > 1000 mg/L; inhibition of growth at 125 µg/mL (Cryptococcus neoformans [20]): 3.29%; inhibition of growth at 3.4 µg/mL (Cryptococcus neoformans [21]): 0%; EC50 (Plasmodium falciparum): 12.5 mg/L (≈ 23.1 µM)
